Screening results (PubChem)
HSV replic up: HSV replication enhancement; HSV replication augmentation in cells, fold increase; maximum fold increase; 0.005% of 220,000 active; in the data active = maximum fold increase above about 1.5; inconclusive = no clear call, values can overlap the other calls; tested in PC3 cells
STAT1 inh: STAT1 signaling inhibition; NIH 3T3 STAT1-luciferase reporter, IFN-gamma, luminescence; 0.35% of 200,000 active; inhibition, % at 5.5 µM;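 active = inhibition above a set limit, the mean inhibition across all tested compounds plus 3 SD, cut at about 34% in these data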
STAT1 activator: increases IFN-gamma driven STAT1 reporter signal. NIH 3T3 STAT1-luciferase reporter, luminescence; 100% = IFN-gamma alone, no compound. activation (% of control), % at 5.5 µM. 2.6% of 200,000 active;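 active = activation above the screen-wide mean activation plus 3 SD, cut at about 130% in these data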
STAT3 activator: activators of IL-6 induced STAT3 signaling. U3A cells, IL-6 STAT3-luciferase reporter, luminescence; 100% = signal with IL-6 EC80 alone. activation (% of control), % at 5.6 µM. 0.91% of 190,000 active. AID 871;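 active = activation above the screen-wide mean of compound activation plus 3 SD, cut at about 130% in these data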
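Test system: STAT3-luciferase reporter U3A cells; Detection: reporter luminescence signal; Times: 1 h compound pre-exposure, 6 h IL-6 stimulation, 37 °C; Benchmarks: IL-6-only high control; Also added: IL-6 stimulus at 33 ng/mL final.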
STAT3 blocker: inhibitors of IL-6 induced STAT3 signaling | U3A cells, IL-6 STAT3-luciferase reporter, luminescence; host cell line lacks STAT1 | AID 862 | 0.89% of 190,000 active | inhibition, % at 5.5 µM;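 active = inhibition above the mean inhibition across all screened compounds plus 3 SD, cut at about 44% in these data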
Cl transport mod: modulators of human KCC2 chloride dependent transport | AID 1456 | B-score of Tl+ flux slope (higher = more flux/activation; lower = inhibition) at 10 µM | Q9H2X9 | 2.2% of 190,000 active | KCC2 cells, thallium flux FluoZin-2 fluorescence;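 active = thallium flux slope and its plate-corrected score both differing from the plate sample mean at a set confidence after two filtering rounds, in either direction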;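 also: slope of fluorescence scaled to starting intensity during 10 to 20 s after thallium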
Of the large screens only hits and unclear results are named; the others gave an inactive call. Compounds with a hit are over-represented: about 5.5% of the library has one in this group of screens.

Fc1ccc2nc(Nc3ccccc3)sc2c1	STAT1 activator 139.7
CC(C)Sc1ncnc2c1oc1ccccc12	none
CC(=O)c1ccc2c(c1)CC(C)C(=O)N2C (stereo unspecified)	none
C#Cc1ccc([C@H]2C=C(C(=O)N3CCN(Cc4ccccc4)CC3)O[C@@H](OCC)[C@@H]2CCCO)cc1	none (no result: STAT3 activator, STAT3 blocker)
CCn1c2ccccc2c2nc3cc(S(=O)(=O)N4CCOCC4)ccc3nc21	none (no result: HSV replic up)
CN1CCc2c(sc3nc(NN)n(Cc4ccccc4)c(=O)c23)C1	none (no result: STAT1 inh, STAT1 activator, STAT3 activator, STAT3 blocker)
CNc1ccc(/C=C(\C#N)c2ccccn2)cc1[N+](=O)[O-]	STAT1 activator 138.8
CCN(CC)C(=O)CSc1nc(-c2ccccc2)ccc1C#N	STAT1 activator 132
O=C1OCCN/C1=C\C(=O)c1ccc(Cl)cc1	none (no result: STAT1 inh, STAT1 activator, STAT3 activator, STAT3 blocker)
Cc1[nH]n(-c2cccc3ccccc23)c(=O)c1/C=N/c1sc2c(c1C#N)CCC2	Cl transport mod 26
COc1cccc(/C=N/Nc2ncnc(N)c2[N+](=O)[O-])c1OC	STAT1 inh 59, STAT3 blocker 86
c1ccc(C2=Nc3ccccc3OC2)cc1	STAT1 activator 132 (no result: Cl transport mod)
O=C(N/N=C/c1ccc(F)cc1)c1ccccc1	STAT1 activator 129
CCOC(=O)c1ccc2ncc(C(=O)OCC)c(NCc3ccco3)c2c1	none
O=C(NC(=S)N1CCCc2ccccc21)c1ccc(Cl)cc1	STAT3 activator 142, Cl transport mod 57
Cc1onc(-c2c(F)cccc2Cl)c1C(O)c1ccc(F)cc1 (stereo unspecified)	none (no result: STAT1 inh, STAT1 activator, STAT3 activator, STAT3 blocker)
CC1=C(C(=O)Nc2cccc(F)c2)C(c2ccsc2)C2=C(CC(C)(C)CC2=O)N1 (stereo unspecified)	none
CCCCc1ccc(/C=C2\C(=O)c3ccccc3C(O)=C2C(=O)OCC)cc1	HSV replic up inconclusive (no result: Cl transport mod)
COc1ccc(-c2nnc3n2N=C(C)CS3)cc1OC	none
CSC(=S)N/N=C(\C)c1ccccc1	Cl transport mod 143
COc1cc2c(cc1NC(=O)Nc1ccc(F)cc1)oc1ccccc12	none
CCn1nc(C(=O)OCC(=O)N2CCc3ccccc32)c2ccccc2c1=O	Cl transport mod -3.42
c1ccc(C[n+]2cccc3c4ccccc4ccc32)cc1	STAT3 blocker 60
Cc1cc(/C=N/NC(=O)Cn2c3ccccc3c(=O)c3ccccc32)c(C)n1-c1ccc(Cl)cc1	none
O=C(Nc1cnc2sccn2c1=O)c1ccc(Cl)cc1Cl	STAT1 activator 132
CSc1nc2ccc3nc(NC(=O)c4cccs4)sc3c2s1	none
O=C(CSc1n[nH]c(-c2cc(Cl)ccc2Cl)n1)NCCN1C(=O)CSC1=O	none
O=C(CNc1ccccc1OC(F)F)N1CCc2ccccc21	STAT1 activator 143
O=C(O)c1ccc(-c2noc(-c3ccccc3F)n2)cc1	none (no result: STAT1 inh, STAT1 activator, STAT3 activator, STAT3 blocker, Cl transport mod)
Cn1c(SCc2ccc(F)cc2)nnc1-c1ccccn1	STAT1 activator 140
C#CC(=O)N(c1ccc(OC)cc1OC)C(C(=O)NC1CCCC1)c1cccs1 (stereo unspecified)	STAT1 inh 88, STAT3 blocker 84 (no result: Cl transport mod)
COc1ccccc1NC(=O)Nc1nnc(C(C)C)s1	STAT1 activator 140
COc1ccc2sc(NC(C)=O)nc2c1	STAT1 activator 136 (no result: Cl transport mod)
CSc1nsc2nc(=O)c(/C=C3\C=Nc4ccccc43)c(N)n12	Cl transport mod -3.1
CCn1ncc(C2=NOC(C(=O)NCc3ccc(Cl)cc3)C2)c1C (stereo unspecified)	none (no result: HSV replic up)
Cc1ccc2nc(-c3ccc(NC(=O)C(C)N4C(=O)c5ccccc5C4=O)cc3)sc2c1 (stereo unspecified)	STAT1 activator 141
O=[N+]([O-])c1ccccc1CSc1nc2ccccc2o1	STAT1 activator 140
Cn1c(SCc2ccccc2F)nnc1-c1ccccn1	STAT1 activator 142
Cc1ccc(OCC(=O)Nc2cccc(-c3nnc(-c4ccccc4)o3)c2)cc1	STAT1 activator 143 (no result: HSV replic up)
Cc1ccccc1NC(=O)N1CCCC(c2nc(-c3ccc(C(C)C)cc3)no2)C1 (stereo unspecified)	STAT1 activator 135
Cc1cc(C)cc(N=c2c([N+](=O)[O-])nn(-c3ccc4c(c3)OCCO4)n2O)c1	none
Cc1ccc(OCC(=O)c2ccc(Cl)s2)c([N+](=O)[O-])n1	none
O=C(Nc1ccccc1C(=O)N/N=C/c1ccncc1)c1ccccc1	STAT1 inh 54, STAT3 blocker 67
Cc1cc(C(=O)CN2CCC(C)CC2)c(C)n1-c1ccccc1F	STAT1 activator 135.4
Cc1ccc(O)c(-c2cc(-c3ccccc3C)[nH]n2)c1	none (no result: HSV replic up)
COC(=O)c1ccc(C(=O)NC(=S)Nc2nc3c(s2)CCCC3)cc1	Cl transport mod 25
c1ccc2c(c1)Cn1nnnc1-2	none
COC(=O)CSc1cnc2ccccc2n1	none
O=C(/C=C/c1c(F)cccc1Cl)Nc1ccncc1	none
O=C(N/N=C/c1c(Cl)cccc1Cl)c1cccc(F)c1	none
COc1ccc(OC)c(NC(=O)Cn2c(CCC(=O)O)ccc2-c2ccccc2)c1	STAT3 activator 134
CCOC(=O)C1=C(CSc2nc(-c3ccccc3)ccc2C#N)OC(N)=C(C#N)C1c1ccc(OC)cc1 (stereo unspecified)	HSV replic up inconclusive, STAT1 activator 147
O=S(=O)(Nc1ccccc1O)c1ccc(Cl)nc1	none (no result: STAT1 inh, STAT1 activator, STAT3 activator, STAT3 blocker)
COc1cccc(N2C(=O)/C(=C\c3cccs3)NC2=S)c1	none
CCS(=O)(=O)Nc1cc(-c2nc3cccnc3s2)ccc1C	STAT1 activator 135.3, STAT3 activator 162.1
CC1(C)CCC23CC[C@]4(C)C(OC2=O)(C3C1)[C@H]1O[C@H]1C1[C@@]2(C)CC[C@@H](O)C(C)(C)C2CC[C@]14C (stereo partly specified)	none (no result: STAT1 inh, STAT1 activator, STAT3 activator, STAT3 blocker, Cl transport mod)
CC1Cc2cc(/C(O)=C3/C(=O)C(=O)N(CCCn4ccnc4)C3c3ccco3)ccc2O1 (stereo unspecified)	STAT1 activator 132
CCOC(=O)c1ccc(N/C=C/C(=O)c2ccccc2)cc1	none
CN(Cc1ccccc1)c1ncnc2c1cnn2-c1ccccc1	STAT1 activator 150 (no result: Cl transport mod)
CC(C)Cc1cc(C(=O)Nc2ccc(F)cc2F)no1	none
Cc1cccnc1NC(=S)NC(=O)c1cccs1	STAT1 activator 174, STAT3 activator 154 (no result: Cl transport mod)
COC(=O)c1ccc(COC(=O)c2ccc(SC)cc2OC)cc1	STAT1 activator 134.9
Cc1ccc(C(=O)COC(=O)c2cccc(NC(=O)c3ccc([N+](=O)[O-])cc3[N+](=O)[O-])c2)cc1	STAT1 inh 43, STAT3 blocker 46
O=C(COCC(=O)N/N=C/c1ccc(F)cc1)N/N=C/c1ccc(F)cc1	none
COc1ccccc1-c1nnc(SC)n1C	none
O=S1(=O)C=C(Sc2nnc(-c3ccccc3)o2)c2ccccc21	none (no result: HSV replic up)
CCOC(=O)NC(=O)CSc1cc(C)c2cc(C)cc(C)c2n1	none
Cc1cccc(N(C(=O)CNC(=O)c2cccs2)C(C(=O)NC2CCCC2)c2cccnc2)c1 (stereo unspecified)	none
COc1cccc2cc(-c3nc(-c4cccs4)cs3)c(=O)oc12	STAT1 activator 133 (no result: Cl transport mod)
COC(=O)c1ccc(NC(c2ccc(Cl)cc2)P(=O)(OC)OC)cc1 (stereo unspecified)	none
CCC(C)c1ccc(NC(=O)c2cccs2)cc1 (stereo unspecified)	STAT1 activator 130
CCO[C@@H]1OC(C(=O)NCc2ccccc2)=C[C@H](c2csc3ccccc23)[C@H]1CCCO	Cl transport mod -2.9 (no result: HSV replic up, STAT3 activator, STAT3 blocker)
Cc1ncsc1C(=O)N1CCCC(CNS(=O)(=O)c2cccs2)C1 (stereo unspecified)	none
CC1CCC(NCc2ccco2)CC1 (stereo unspecified)	none
COc1ccc(CCc2nnc(CCC(=O)N(C)Cc3ccncc3C)o2)cc1	none
CC(C)(C)n1ncc2c(=O)n(CC(=O)NCc3ccco3)cnc21	none
Cc1cc(C)cc(N(C(=O)CNC(=O)c2cccs2)C(C(=O)NC2CCCC2)c2cccnc2)c1 (stereo unspecified)	STAT1 inh 36 (no result: Cl transport mod)
Cc1cccc(/C(N)=N/OC(=O)Cc2ccccc2)c1	STAT1 activator 147.2
